The record followed here is ChEMBL document CHEMBL1833870, “Deconstruction of the α4β2 nicotinic acetylcholine receptor positive allosteric modulator desformylflustrabromine” (J Med Chem, 2011).

Experiment [1] addresses T1, Neuronal acetylcholine receptor; alpha4/beta2 (Homo sapiens, UniProt P17787+P43681). Nature of the experiment: Agonist activity at human alpha4beta2 nACHR expressed in xenopus oocyte assessed as potentiation of acetylcholine-induced current by two electrode voltage clamp assay. In kind it is functional. The method, boiled down:
(§1)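 Human α4 and β2 cRNA injected into stage IV Xenopus oocytes (50 nL total at 0.2 ng/nL, subunit ratio as appropriate), then incubated 24–72 h at 19 °C. Two-electrode voltage clamp in a vertical flow chamber perfused with ND-96 (pH 7.4) at 20 mL/min. Compound in ND-96 was co-applied with ACh, and the enhancement of current was measured. Concentration–response curves were fit by non-linear regression.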

Experiment [2] deals with Neuronal acetylcholine receptor subunit alpha-7 (Homo sapiens, UniProt P36544). Kind of experiment: Antagonist activity at human alpha7 nAChR expressed in xenopus oocyte assessed as inhibition of acetylcholine-induced current by two-electrode voltage clamp assay. In kind it is functional. The method, boiled down:
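Xenopus stage IV oocytes were injected with human α7 cRNA (50 nL, 0.2 ng/nL) and kept 24–72 h at 19 °C. Recording was by two-electrode voltage clamp with ND-96 perfusion (pH 7.4) at 20 mL/min. Compound dissolved in ND-96 was co-applied with ACh, and inhibition of the ACh response was read. Concentration–response data were fit by non-linear regression.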
Background: Two-electrode voltage clamp holds a large cell at a set potential and records current.

Experiment [3] concerns the target T1, Neuronal acetylcholine receptor; alpha4/beta2. Nature of the experiment: Agonist activity at human alpha4beta2 nACHR expressed in xenopus oocyte assessed as potentiation of acetylcholine-induced current by two electrode voltage clamp assay relative to acetylcholine. In kind it is functional. The method, boiled down:
as §1

A further experiment is filed under the species Homo sapiens. Nature of the experiment: Selectivity ratio of IC50 for human alpha7 nAChR to IC50 for human alpha4beta2 nAChR.

Molecules are shown by their SMILES. Structures can show the parent of a compound that is named as a salt. The source made the active and inactive calls. No cut-off for these calls is given here.

The term Emax denotes the maximal effect, on the per cent scale that the assay sets.

Neuronal acetylcholine receptor subunit alpha-7, sequence (P36544 whole entry, the tested form may be a part): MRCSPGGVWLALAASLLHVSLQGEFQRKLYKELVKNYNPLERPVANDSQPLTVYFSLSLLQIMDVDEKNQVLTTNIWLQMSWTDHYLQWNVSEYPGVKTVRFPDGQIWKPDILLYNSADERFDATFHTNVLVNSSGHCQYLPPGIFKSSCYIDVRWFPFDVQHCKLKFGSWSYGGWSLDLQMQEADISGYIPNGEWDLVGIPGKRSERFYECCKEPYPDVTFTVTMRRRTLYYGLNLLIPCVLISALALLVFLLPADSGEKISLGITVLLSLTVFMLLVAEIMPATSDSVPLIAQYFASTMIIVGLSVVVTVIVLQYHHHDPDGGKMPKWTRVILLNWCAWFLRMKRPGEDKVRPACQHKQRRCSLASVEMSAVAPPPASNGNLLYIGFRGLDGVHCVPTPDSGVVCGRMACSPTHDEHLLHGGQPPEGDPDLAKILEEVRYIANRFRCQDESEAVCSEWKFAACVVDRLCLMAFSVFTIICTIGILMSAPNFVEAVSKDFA
T1 sequence (P17787 whole entry, the tested form may be a part): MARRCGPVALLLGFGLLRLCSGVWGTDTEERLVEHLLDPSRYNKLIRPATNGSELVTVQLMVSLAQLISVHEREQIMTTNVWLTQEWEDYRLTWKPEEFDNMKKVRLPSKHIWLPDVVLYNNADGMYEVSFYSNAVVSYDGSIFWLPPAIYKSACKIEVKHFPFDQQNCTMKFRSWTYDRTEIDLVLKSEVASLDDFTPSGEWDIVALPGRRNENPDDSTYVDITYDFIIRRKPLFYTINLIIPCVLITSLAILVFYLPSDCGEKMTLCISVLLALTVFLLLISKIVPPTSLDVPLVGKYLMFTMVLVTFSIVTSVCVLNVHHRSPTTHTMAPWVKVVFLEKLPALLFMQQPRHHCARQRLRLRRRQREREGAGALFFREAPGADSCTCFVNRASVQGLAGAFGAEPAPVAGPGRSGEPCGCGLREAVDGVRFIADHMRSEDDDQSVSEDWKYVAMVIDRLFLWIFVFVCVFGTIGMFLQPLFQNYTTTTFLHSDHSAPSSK
T1 sequence (P43681 whole entry, the tested form may be a part): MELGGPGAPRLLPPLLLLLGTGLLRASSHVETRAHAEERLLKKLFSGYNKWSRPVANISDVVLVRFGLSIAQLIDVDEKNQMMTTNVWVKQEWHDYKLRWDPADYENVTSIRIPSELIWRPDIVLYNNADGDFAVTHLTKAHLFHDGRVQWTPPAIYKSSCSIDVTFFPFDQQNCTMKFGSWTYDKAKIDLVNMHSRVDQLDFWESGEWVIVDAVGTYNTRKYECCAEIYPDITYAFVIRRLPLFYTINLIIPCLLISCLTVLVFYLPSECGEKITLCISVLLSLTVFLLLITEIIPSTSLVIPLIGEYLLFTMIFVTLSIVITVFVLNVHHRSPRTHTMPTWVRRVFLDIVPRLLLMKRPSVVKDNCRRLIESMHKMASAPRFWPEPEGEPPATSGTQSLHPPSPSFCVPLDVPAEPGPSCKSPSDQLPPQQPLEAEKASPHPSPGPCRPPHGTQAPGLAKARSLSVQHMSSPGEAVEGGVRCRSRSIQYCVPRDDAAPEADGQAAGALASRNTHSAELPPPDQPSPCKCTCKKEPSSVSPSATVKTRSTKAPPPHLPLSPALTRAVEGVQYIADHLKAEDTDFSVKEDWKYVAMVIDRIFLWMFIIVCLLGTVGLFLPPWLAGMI

As to `CCCc1[nH]c2ccccc2c1CCNC`, the pEC50 result in experiment [1] was “inactive”. In experiment [2], the EC50 is 44.7 µM.

For `C=CC(C)(C)c1[nH]c2ccccc2c1CCNC`, the Emax in experiment [3] turned out to be 250%. Further, the EC50 is 6.77 µM in experiment [1] (read-out: EC50), 7.24 µM in experiment [1] (read-out: pEC50 (converted)) and 7.76 µM in experiment [2].

With `C=CC(C)(C)c1[nH]c2cc(Br)ccc2c1CCN`, the figures for the EC50 in experiment [1] (read-out: pEC50 (converted)) and in experiment [2] were 0.513 µM and 5.75 µM, respectively.

For `CCC(C)(C)c1[nH]c2cc(Br)ccc2c1CCNC`, the maximal effect (Emax) in experiment [3] was 290%. Besides, the values for the EC50 in experiment [1] (read-out: EC50), in experiment [1] (read-out: pEC50 (converted)) and in experiment [2] were 0.1 µM, 0.138 µM and 25.7 µM, respectively. Also, in the experiment filed under Homo sapiens, the Ratio IC50 is 190.

For the compound `CCC(C)c1[nH]c2ccccc2c1CCNC` (racemic), the pEC50 result in experiment [1] was “inactive”. For the same compound, in experiment [2], the EC50 is 9.77 µM.

In the case of `CNCCc1c[nH]c2cc(Br)ccc12`, the pEC50 entry in experiment [1] is “inactive”. The EC50 in experiment [2] was 11 µM.

For `CNCCc1c(C(C)(C)C)[nH]c2ccccc12`, the EC50 in experiment [1] (read-out: pEC50 (converted)) was 3.98 µM; in experiment [2], 4.79 µM.

For the compound `CNCCc1c(C(C)C)[nH]c2ccccc12`, the pEC50 result in experiment [1] was “inactive”.

For the compound `C=CC(C)(C)c1[nH]c2cc(Br)ccc2c1CCNC` [DESFORMYLFLUSTRABROMINE HYDROCHLORIDE], the EC50 in experiment [1] (read-out: EC50) is 0.32 µM; in experiment [1] (read-out: pEC50 (converted)), 0.331 µM; in experiment [2], 1.86 µM.

With `CCCc1[nH]c2cc(Br)ccc2c1CCNC`, the pEC50 entry in experiment [1] is “inactive”. The EC50 in experiment [2] is 20.9 µM.

With `CCC(C)(C)c1[nH]c2ccccc2c1CCNC`, the Emax in experiment [3] worked out at 260%. Besides, the figures for the EC50 in experiment [1] (read-out: EC50), in experiment [1] (read-out: pEC50 (converted)) and in experiment [2] were 1.22 µM, 3.02 µM and 20.4 µM, respectively.

For the compound `C=CCc1[nH]c2cc(Br)ccc2c1CCNC`, the pEC50 entry in experiment [1] is “inactive”. In addition, the EC50 in experiment [2] is 29.5 µM.
